Consider 14 molecules from ChEMBL document CHEMBL1132380, “Drug delivery systems employing 1,4- or 1,6-elimination: poly(ethylene glycol) prodrugs of amine-containing compounds” (J Med Chem, 1999).

Series [1] can be described thus: Half-life in buffer at pH 7.4. The class given is ADME. The procedure, abridged:
(§1)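 Release of free drug and hydrolysis of PEG conjugate followed in PBS (pH 7.4) or fresh rat plasma at 37 °C. Half-life derived from these rates. Run in duplicate; SD ±10%.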

Series [2] relates to Mus musculus. Kind of series: T/C of median tumor volumes when 3 mg/kg/dose of compound was given to BALB/c mice bearing sc M109 on days 3 and 6 (iv) after inoculation (control ~2000 mm**3). The class given is functional. The method, boiled down:
(§2)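 Female balb/c mice (20–25 g) given about 5×10^5 M109 cells sc in the left flank on day 0. M109 grown in EMEM with 10% FBS. Dosing is 3 mg/kg/dose of active DNR, ip on days 1 and 4 or iv on days 3 and 6. Groups of 6 include untreated controls. Median tumor volumes compared when control median reached about 2000 mm³.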

Series [3] has as its system Mus musculus. Description: T/C of median tumor volumes when 3 mg/kg/dose of compound was given to BALB/c mice bearing sc M109 on days 1 and 4 (ip) after inoculation (control ~2000 mm**3). The class given is functional. To be noted: route intraperitoneal. The procedure, abridged: as §2
A further series relates to P388. Kind of series: Compound was evaluated for cytotoxicity against P388 leukemia cell line. The class given is functional, cell-based. To be noted: Mus musculus.
A short description of series [4]: Half-life in rat plasma. The class given is ADME. The procedure, abridged: as §1
Series [5] relates to Mus musculus. Description: Toxicity at a dose of 830 mg/kg against M109 tumors conducted in female BALB/c mice. The class given is functional.
Series [6] deals with Mus musculus. Kind of series: Effect of 3 mg/kg/dose of compound given iv q4d x 3 against sc human ovarian tumor (SK-OV3) in mice expressed as Mean tumor volume by day 30. The class given is functional. The procedure, abridged: (§3)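 Female nu/nu mice (18–24 g) given 1×10^6 SKOV3 cells sc in the left flank in 0.1 mL medium. SKOV3 grown in McCoy's 5a with 15% FBS. Dosing starts at about 70 mm³ mean tumor volume (day 1), with 3 mg/kg/dose DNR content iv on days 1, 5 and 9. n = 5/group against untreated controls. Mean volumes compared at day 30; median volumes compared when control median reached about 1000 mm³.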

Series [7] relates to Mus musculus. Kind of series: Effect of 3 mg/kg/dose of compound given iv q4d x 3 against sc human ovarian tumor (SK-OV3) in mice expressed as % tumor volume change from initial by day 30. The class given is functional. The method, boiled down:
as §3

Series [8] deals with Mus musculus. Kind of series: Effect of 3 mg/kg/dose of compound given iv q4d x 3 against sc human ovarian tumor (SK-OV3) in mice expressed as treated/ control mean tumor volume on day 30. The class given is functional. The method, boiled down: as §3
Series [9] relates to Mus musculus. Kind of series: Effect of 3 mg/kg/dose of compound given iv q4d x 3 against sc human ovarian tumor (SK-OV3) in mice expressed as treated/ control ( 1000 mm**3) median tumor volume on day 30. The class given is functional. The procedure, abridged: as §3

`COc1cc(COC(=O)NCC(=O)[C@]2(O)Cc3c(O)c4c(c(O)c3[C@@H](OC3CC(N)C(O)C(C)O3)C2)C(=O)c2c(OC)cccc2C4=O)cc(OC)c1OC(=O)CCOCCOCCO` (stereo not given in full): the results for the half-life in series [1] and in [4] were above 48 h and 1 h, respectively. Also, the T/C with Mus musculus [2] is reported as 48.2%; in the series with Mus musculus [3], 68.6%. The same molecule returned an IC50 in the series with P388 of 27 nM.

Regarding `Cc1cc(COC(=O)NC(C)C)cc(C)c1NC(=O)OCCOCCOCCO`, the “Toxicity (deaths)” value in the series with Mus musculus [5] is recorded as 0%.

`COc1cccc2c1C(=O)c1c(O)c3c(c(O)c1C2=O)C[C@@](O)(C(=O)CNC(=O)OCc1ccc(OC(=O)NCCOCCOCCO)cc1)C[C@@H]3OC1CC(N)C(O)C(C)O1` (stereo not given in full) yielded a Mean tumor volume with Mus musculus [6] of 154. This molecule came in with a Tumor growth in the series on Mus musculus [7] of 86%. The T/C in the series with Mus musculus [8] is on record as 12%; in the series on Mus musculus [2] it was 64.6%; in the series with Mus musculus [3], 84.1%; in the series with Mus musculus [9], 11%. Further, the half-life in series [1] is above 48 h; in series [4] it was 4 h. This molecule also registered an IC50 in the series with P388 of 15 nM.

For `COc1cccc2c1C(=O)c1c(O)c3c(c(O)c1C2=O)C[C@@](O)(C(=O)CNC(=O)OCc1ccc(OC(=O)C(C)(C)NC(=O)CCOCCOCCO)cc1)C[C@@H]3OC1CC(N)C(O)C(C)O1` (stereo not given in full), the half-life in [1] is above 48 h; in [4], 1.3 h. For the same molecule, in the series with Mus musculus [3], the T/C was 87.6%. The same molecule returned a half-inhibitory concentration (IC50) in the series with P388 of 18 nM.

`COc1cccc2c1C(=O)c1c(O)c3c(c(O)c1C2=O)C[C@@](O)(C(=O)CNC(=O)OCc1cc(C)c(OC(=O)CCOCCOCCO)c(C)c1)C[C@@H]3OC1CC(N)C(O)C(C)O1` (stereo not given in full): the half-life was above 48 h in series [1] and 1.9 h in series [4]. The T/C is listed as 67.9% in the series on Mus musculus [2] and 90.3% in the series on Mus musculus [3]. In the series with P388, this molecule returned an IC50 of 55 nM.

Take `COc1cccc2c1C(=O)c1c(O)c3c(c(O)c1C2=O)C[C@@](O)(C(=O)CNC(=O)OCc1ccc(OC(=O)CCOCCOCCO)cc1)C[C@@H]3OC1CC(N)C(O)C(C)O1` (stereo not given in full): the half-life is above 24 h in [1] and 0.4 h in series [4]. In the series with Mus musculus [3], this molecule gave a T/C of 92.8%. The same molecule gave an IC50 with P388 of 8 nM.

For the molecule `Cc1cc(COC(=O)NC(C)C)cc(C)c1OC(=O)CCOCCOCCO`, the “Toxicity (deaths)” value in the series with Mus musculus [5] is on record as 0%.

With `COc1cccc2c1C(=O)c1c(O)c3c(c(O)c1C2=O)C[C@@](O)(C(=O)CNC(=O)OCc1ccc(NC(=O)CCOCCOCCO)cc1)C[C@@H]3OC1CC(N)C(O)C(C)O1` (stereo not given in full), the half-life in series [1] was above 48 h; in series [4], above 24 h. In addition, in the series on Mus musculus [3], the T/C was 122.7%. Moreover, the IC50 with P388 amounted to 457 nM.

Turning to `COc1cccc2c1C(=O)c1c(O)c3c(c(O)c1C2=O)C[C@@](O)(C(=O)CNC(=O)OCc1ccccc1OC(=O)NCCOCCOCCO)C[C@@H]3OC1CC(N)C(O)C(C)O1` (stereo not given in full), the half-life in [1] was above 48 h; in [4], 3 h. The T/C with Mus musculus [2] came to 68.7%; in the series on Mus musculus [3], 91.3%. In the series with P388, this molecule yielded an IC50 of 35 nM.

In the series with Mus musculus [6], `COc1cccc2c1C(=O)c1c(O)c3c(c(O)c1C2=O)C[C@@](O)(C(=O)CNC(=O)OCc1ccc(NC(=O)OCCOCCOCCO)cc1)C[C@@H]3OC1CC(N)C(O)C(C)O1` (stereo not given in full) had a Mean tumor volume of 272. Moreover, the Tumor growth in the series with Mus musculus [7] stood at 400%. Moreover, the T/C with Mus musculus [8] was determined as 21%; in the series on Mus musculus [2] it was 129%; with Mus musculus [3] it was 75.3%; with Mus musculus [9], 41%. Also, the half-life in series [1] is above 48 h; in series [4], above 24 h. This molecule also showed a 50% inhibitory concentration (IC50) in the series with P388 of 415 nM.

`COc1cccc2c1C(=O)c1c(O)c3c(c(O)c1C2=O)C[C@@](O)(C(=O)CNC(=O)OCc1cc(C)c(OC(=O)OCCOCCOCCO)c(C)c1)C[C@@H]3OC1CC(N)C(O)C(C)O1` (stereo not given in full): the half-life is above 48 h in series [1] and 2.9 h in series [4]. Besides, the T/C came to 74.4% in the series on Mus musculus [2] and 90.3% with Mus musculus [3]. This molecule registered an IC50 with P388 of 179 nM.

For `COc1cc(COC(=O)NC(CC(C)C)C(=O)OC(C)(C)C)cc(OC)c1OC(=O)CCOCCOCCO` (stereo not given), the “Toxicity (deaths)” value in the series on Mus musculus [5] was found to be 0%.

Take `COc1cccc2c1C(=O)c1c(O)c3c(c(O)c1C2=O)C[C@@](O)(C(=O)CNC(=O)OCc1ccccc1NC(=O)OCCOCCOCCO)C[C@@H]3OC1CC(N)C(O)C(C)O1` (stereo not given in full): the half-life in series [1] is above 48 h; in series [4], above 24 h. In addition, the T/C was determined as 117% in the series with Mus musculus [2] and 112.2% in the series on Mus musculus [3]. Moreover, the IC50 in the series with P388 was determined as 130 nM.

In the series with Mus musculus [6], `COc1cccc2c1C(=O)c1c(O)c3c(c(O)c1C2=O)C[C@@](O)(C(C)=O)C[C@@H]3O[C@H]1C[C@H](N)[C@H](O)[C@H](C)O1` [DAUNORUBICIN] returned a Mean tumor volume of 1154. This molecule had a Tumor growth with Mus musculus [7] of 1226%. Further, the T/C came out at 92% in the series with Mus musculus [8], 117% in the series on Mus musculus [2], 44.8% in the series with Mus musculus [3] and 54% in the series on Mus musculus [9]. The molecule further had an IC50 in the series with P388 of 3 nM.

The half-life is the time in which the quantity being followed falls by half. Low values mean fast loss, high ones slow loss. Broadly, the T/C is the ratio of treated to control. Broadly, the IC50 is the concentration needed to halve the response being measured. Lower therefore signals greater potency.
